From ChEMBL document CHEMBL3526077, “Prediction of human metabolism of FK3453 by aldehyde oxidase using chimeric mice transplanted with human or rat hepatocytes” (Drug Metab Dispos, 2012) come the findings set out here.

Data set [1] deals with Mus musculus. Nature of the data set: Drug metabolism in plasma of chimeric mouse transplanted with rat hepatocytes treated with FK3453 at 3 mg/kg, iv as single dose. Format: ADME, organism-based, Hepatocyte. Set-up: dose 3 mg/kg, route intravenous. Put shortly:
(§1)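 Pooled plasma from h-PXB or r-PXB mice after a 3 mg/kg i.v. dose was mixed with an equal volume of acetonitrile and centrifuged. Metabolites were profiled by C18 UPLC with ammonium formate/acetonitrile gradient, UV 254 nm, and Orbitrap MS/MS. Scored as detected or not detected.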

The test system of data set [2] is Mus musculus. Nature of the data set: Drug metabolism in plasma of chimeric mouse transplanted with human hepatocytes treated with FK3453 at 3 mg/kg, iv as single dose. The class given is ADME, organism-based, Hepatocyte. Details: dose 3 mg/kg, route intravenous. A digest of the protocol:
as §1

Data set [3] in a line: Retention time of the compound by UV/mass spectrometry. Format: physicochemical. Put shortly: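 Retention time on Acquity BEH C18 column (1.7 µm, 2.1×100 mm). Mobile phase 5 mM ammonium formate with 5% acetonitrile against acetonitrile, at 0.2 mL/min. Gradient: 100:0 to 2.5 min, linear to 65:35 by 25 min, 10:90 to 27 min. Detection by UV at 254 nm and MS.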

`CC(C)n1nc(-c2c(-c3ccccc3)nc(N)[nH]c2=O)ccc1=O`: the Drug metabolism result in data set [1] and in data set [2] was “metabolite_detected” each time. This compound also gave a Retention_time in data set [3] of 16.5 min.
